# Assays:
# Micrococcus luteus [1] = assay: Antibacterial activity against Micrococcus luteus ATCC 4698 at 100 ug/disk after 24 hrs by paper disk diffusion technique; format: functional; details: NCTC 2665, 24 h, read-out: IZ
# Bacillus cereus [2] = assay: Antibacterial activity against Bacillus cereus ATCC 11778 at 100 ug/disk after 24 hrs by paper disk diffusion technique; format: functional; details: ATCC 11778, 24 h, read-out: IZ
# Staphylococcus aureus [3] = assay: Antibacterial activity against Staphylococcus aureus ATCC 9144 after 24 hrs by agar streak dilution method; format: functional; details: ATCC 9144, 24 h
# Method in brief: (§1)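 Agar streak dilution MIC. Stock […] in dimethyl formamide. Graded quantities go into molten sterile nutrient agar, poured at 40–50 °C to 3–4 mm depth and left to solidify. Plates are streaked with about 10⁵ cfu/ml bacterial suspension and incubated 24 h at 37 °C. MIC is the lowest concentration with no visible growth.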
# [4] = tested on: Staphylococcus epidermidis; assay: Antibacterial activity against Staphylococcus epidermidis ATCC 155 after 24 hrs by agar streak dilution method; format: functional; details: ATCC 155, 24 h; method in brief: as §1
# Micrococcus luteus [5] = assay: Antibacterial activity against Micrococcus luteus ATCC 4698 after 24 hrs by agar streak dilution method; format: functional; details: NCTC 2665, 24 h; method in brief: as §1
# Bacillus cereus [6] = assay: Antibacterial activity against Bacillus cereus ATCC 11778 after 24 hrs by agar streak dilution method; format: functional; details: ATCC 11778, 24 h; method in brief: as §1
# Klebsiella pneumoniae [7] = assay: Antibacterial activity against Klebsiella pneumoniae ATCC 11298 after 24 hrs by agar streak dilution method; format: functional; details: ATCC 11298, 24 h; method in brief: as §1
# Pseudomonas aeruginosa = assay: microbe, parasite or virus in culture; details: ATCC 2853, 24 h, read-out: IZ
# Staphylococcus aureus [8] = assay: microbe, parasite or virus in culture; details: ATCC 9144, 24 h, read-out: IZ
# [9] = tested on: Staphylococcus epidermidis; assay: microbe, parasite or virus in culture; details: ATCC 155, 24 h, read-out: IZ
# Escherichia coli = assay: microbe, parasite or virus in culture; details: ATCC 25922, 24 h, read-out: IZ
# Klebsiella pneumoniae [10] = assay: microbe, parasite or virus in culture; details: ATCC 11298, 24 h, read-out: IZ
compound,measurement,setting,value
O=C(O)c1cn(C2CC2)c2cc(N3CCNCC3)c(F)cc2c1=O [CIPROFLOXACIN],zone of inhibition at 100 µg/disc,Micrococcus luteus [1],30 mm
same,zone of inhibition at 100 µg/disc,Bacillus cereus [2],29 mm
same,MIC,Staphylococcus aureus [3],0.2 µg/mL
same,MIC,[4],0.39 µg/mL
same,MIC,Micrococcus luteus [5],0.1 µg/mL
same,MIC,Bacillus cereus [6],0.3 µg/mL
same,MIC,Klebsiella pneumoniae [7],0.1 µg/mL
same,zone of inhibition at 100 µg/disc,Pseudomonas aeruginosa,33 mm
same,zone of inhibition at 100 µg/disc,Staphylococcus aureus [8],29 mm
same,zone of inhibition at 100 µg/disc,[9],31 mm
same,zone of inhibition at 100 µg/disc,Escherichia coli,32 mm
same,zone of inhibition at 100 µg/disc,Klebsiella pneumoniae [10],33 mm
